Columns and labels:
Type in all cases: cell-based
[1] = target: T1, Voltage-dependent T-type calcium channel subunit alpha-1G (Homo sapiens, UniProt O43497); test: Inhibition of T type calcium channel subunit alpha1G expressed in HEK293 cells assessed as effect on KCl-induced increase in intracellular calcium level at 10 uM by FDSS assay
Procedure, shortened: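 HEK293 cells stably co-expressing α1G and Kir2.1 were plated at 40,000 cells/well and used the next day. Loaded 60 min at room temperature with 5 µM fluo3/AM plus 0.001% Pluronic F-127 in HEPES buffer (1.8 mM CaCl2, pH 7.4). Depolarized with 70 mM KCl in buffer containing 10 mM CaCl2; the rise in intracellular Ca2+ was read by fluorescence.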

[2] = target: T1, Voltage-dependent T-type calcium channel subunit alpha-1G; test: Inhibition of T type calcium channel subunit alpha-1G expressed in HEK293 cells assessed as effect on T-type calcium currents at 10 uM by patch clamp method
[3] = target: T1, Voltage-dependent T-type calcium channel subunit alpha-1G; test: Inhibition of T type calcium channel subunit alpha-1G expressed in HEK293 cells assessed as effect on T-type calcium currents by patch clamp method
Procedure, shortened: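 Whole-cell patch clamp on HEK293 cells expressing α1G. Electrodes of 3-4 MΩ held internal solution (mM): 130 KCl, 11 EGTA, 5 Mg-ATP, 10 HEPES, pH 7.4. External solution (mM): 140 NaCl, 2 CaCl2, 10 HEPES, 10 glucose, pH 7.4. Currents evoked every 15 s by a 50 ms step from -100 to -30 mV. Read-out was peak current; IC50 from dose-response fits.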

[4] = target: Voltage-dependent T-type calcium channel subunit alpha-1H (Homo sapiens) (UniProt O95180); test: Inhibition of T type calcium channel subunit alpha-1H expressed in Xenopus oocytes at 100 uM by FDSS assay; conditions: Oocyte
Chain of Voltage-dependent T-type calcium channel subunit alpha-1H (Homo sapiens) (O95180 whole entry): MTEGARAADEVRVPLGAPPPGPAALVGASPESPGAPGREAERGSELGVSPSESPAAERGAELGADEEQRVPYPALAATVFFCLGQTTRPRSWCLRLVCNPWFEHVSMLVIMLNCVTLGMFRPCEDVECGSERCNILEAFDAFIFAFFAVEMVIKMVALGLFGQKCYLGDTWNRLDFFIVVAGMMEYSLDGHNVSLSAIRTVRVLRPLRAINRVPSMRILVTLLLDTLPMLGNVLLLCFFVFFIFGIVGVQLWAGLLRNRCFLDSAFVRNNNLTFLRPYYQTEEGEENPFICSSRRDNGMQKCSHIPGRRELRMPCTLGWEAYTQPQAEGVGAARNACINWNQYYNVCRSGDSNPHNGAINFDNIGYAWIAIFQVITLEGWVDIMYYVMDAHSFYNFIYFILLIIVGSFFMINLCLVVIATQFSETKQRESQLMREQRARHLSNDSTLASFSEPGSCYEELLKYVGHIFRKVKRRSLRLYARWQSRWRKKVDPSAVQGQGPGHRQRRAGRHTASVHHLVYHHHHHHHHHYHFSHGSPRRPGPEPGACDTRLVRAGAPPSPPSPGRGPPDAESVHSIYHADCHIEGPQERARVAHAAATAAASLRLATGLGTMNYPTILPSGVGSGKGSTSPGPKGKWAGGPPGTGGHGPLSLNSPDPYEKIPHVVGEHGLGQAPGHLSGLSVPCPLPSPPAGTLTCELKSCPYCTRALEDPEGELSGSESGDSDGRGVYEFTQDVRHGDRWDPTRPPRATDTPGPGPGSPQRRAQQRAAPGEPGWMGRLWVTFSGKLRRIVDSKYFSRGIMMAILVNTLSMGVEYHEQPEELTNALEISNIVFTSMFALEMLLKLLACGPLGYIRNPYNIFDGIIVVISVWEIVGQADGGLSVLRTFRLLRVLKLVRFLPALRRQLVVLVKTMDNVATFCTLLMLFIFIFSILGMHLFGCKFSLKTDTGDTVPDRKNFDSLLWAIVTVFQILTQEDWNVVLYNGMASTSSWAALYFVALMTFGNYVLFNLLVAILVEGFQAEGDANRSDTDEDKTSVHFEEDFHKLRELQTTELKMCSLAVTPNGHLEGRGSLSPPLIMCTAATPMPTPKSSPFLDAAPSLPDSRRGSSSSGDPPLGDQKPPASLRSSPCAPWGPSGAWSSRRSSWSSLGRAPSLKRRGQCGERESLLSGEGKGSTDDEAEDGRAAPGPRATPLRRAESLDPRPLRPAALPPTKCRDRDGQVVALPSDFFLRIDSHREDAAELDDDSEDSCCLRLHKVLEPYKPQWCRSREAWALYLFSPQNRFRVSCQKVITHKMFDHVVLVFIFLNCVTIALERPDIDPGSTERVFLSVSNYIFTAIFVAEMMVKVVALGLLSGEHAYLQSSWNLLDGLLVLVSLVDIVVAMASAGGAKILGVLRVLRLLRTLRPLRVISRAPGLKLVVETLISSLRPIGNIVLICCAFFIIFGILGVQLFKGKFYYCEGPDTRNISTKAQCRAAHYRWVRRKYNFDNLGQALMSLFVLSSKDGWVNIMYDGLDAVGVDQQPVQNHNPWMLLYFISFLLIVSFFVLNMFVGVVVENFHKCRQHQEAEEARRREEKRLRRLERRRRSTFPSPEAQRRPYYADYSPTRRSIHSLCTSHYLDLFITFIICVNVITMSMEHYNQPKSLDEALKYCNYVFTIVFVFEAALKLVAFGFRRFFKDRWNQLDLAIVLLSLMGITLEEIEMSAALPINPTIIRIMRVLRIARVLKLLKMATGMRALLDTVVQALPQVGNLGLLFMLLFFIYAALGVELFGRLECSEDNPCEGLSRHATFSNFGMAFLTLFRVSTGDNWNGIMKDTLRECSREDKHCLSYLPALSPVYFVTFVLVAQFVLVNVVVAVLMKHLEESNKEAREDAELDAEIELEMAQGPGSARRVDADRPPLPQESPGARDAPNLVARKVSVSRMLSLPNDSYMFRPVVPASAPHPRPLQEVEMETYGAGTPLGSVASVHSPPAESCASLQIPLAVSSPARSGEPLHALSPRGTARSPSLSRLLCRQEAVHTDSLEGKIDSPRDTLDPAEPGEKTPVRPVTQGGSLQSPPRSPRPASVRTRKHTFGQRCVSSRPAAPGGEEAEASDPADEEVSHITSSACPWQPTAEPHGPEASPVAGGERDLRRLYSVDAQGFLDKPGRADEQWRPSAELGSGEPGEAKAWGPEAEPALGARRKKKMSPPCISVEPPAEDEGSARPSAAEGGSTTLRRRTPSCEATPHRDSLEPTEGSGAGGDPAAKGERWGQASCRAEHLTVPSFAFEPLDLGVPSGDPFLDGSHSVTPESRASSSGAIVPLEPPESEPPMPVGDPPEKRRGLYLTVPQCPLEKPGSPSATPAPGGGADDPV

T1 sequence (O43497 whole entry): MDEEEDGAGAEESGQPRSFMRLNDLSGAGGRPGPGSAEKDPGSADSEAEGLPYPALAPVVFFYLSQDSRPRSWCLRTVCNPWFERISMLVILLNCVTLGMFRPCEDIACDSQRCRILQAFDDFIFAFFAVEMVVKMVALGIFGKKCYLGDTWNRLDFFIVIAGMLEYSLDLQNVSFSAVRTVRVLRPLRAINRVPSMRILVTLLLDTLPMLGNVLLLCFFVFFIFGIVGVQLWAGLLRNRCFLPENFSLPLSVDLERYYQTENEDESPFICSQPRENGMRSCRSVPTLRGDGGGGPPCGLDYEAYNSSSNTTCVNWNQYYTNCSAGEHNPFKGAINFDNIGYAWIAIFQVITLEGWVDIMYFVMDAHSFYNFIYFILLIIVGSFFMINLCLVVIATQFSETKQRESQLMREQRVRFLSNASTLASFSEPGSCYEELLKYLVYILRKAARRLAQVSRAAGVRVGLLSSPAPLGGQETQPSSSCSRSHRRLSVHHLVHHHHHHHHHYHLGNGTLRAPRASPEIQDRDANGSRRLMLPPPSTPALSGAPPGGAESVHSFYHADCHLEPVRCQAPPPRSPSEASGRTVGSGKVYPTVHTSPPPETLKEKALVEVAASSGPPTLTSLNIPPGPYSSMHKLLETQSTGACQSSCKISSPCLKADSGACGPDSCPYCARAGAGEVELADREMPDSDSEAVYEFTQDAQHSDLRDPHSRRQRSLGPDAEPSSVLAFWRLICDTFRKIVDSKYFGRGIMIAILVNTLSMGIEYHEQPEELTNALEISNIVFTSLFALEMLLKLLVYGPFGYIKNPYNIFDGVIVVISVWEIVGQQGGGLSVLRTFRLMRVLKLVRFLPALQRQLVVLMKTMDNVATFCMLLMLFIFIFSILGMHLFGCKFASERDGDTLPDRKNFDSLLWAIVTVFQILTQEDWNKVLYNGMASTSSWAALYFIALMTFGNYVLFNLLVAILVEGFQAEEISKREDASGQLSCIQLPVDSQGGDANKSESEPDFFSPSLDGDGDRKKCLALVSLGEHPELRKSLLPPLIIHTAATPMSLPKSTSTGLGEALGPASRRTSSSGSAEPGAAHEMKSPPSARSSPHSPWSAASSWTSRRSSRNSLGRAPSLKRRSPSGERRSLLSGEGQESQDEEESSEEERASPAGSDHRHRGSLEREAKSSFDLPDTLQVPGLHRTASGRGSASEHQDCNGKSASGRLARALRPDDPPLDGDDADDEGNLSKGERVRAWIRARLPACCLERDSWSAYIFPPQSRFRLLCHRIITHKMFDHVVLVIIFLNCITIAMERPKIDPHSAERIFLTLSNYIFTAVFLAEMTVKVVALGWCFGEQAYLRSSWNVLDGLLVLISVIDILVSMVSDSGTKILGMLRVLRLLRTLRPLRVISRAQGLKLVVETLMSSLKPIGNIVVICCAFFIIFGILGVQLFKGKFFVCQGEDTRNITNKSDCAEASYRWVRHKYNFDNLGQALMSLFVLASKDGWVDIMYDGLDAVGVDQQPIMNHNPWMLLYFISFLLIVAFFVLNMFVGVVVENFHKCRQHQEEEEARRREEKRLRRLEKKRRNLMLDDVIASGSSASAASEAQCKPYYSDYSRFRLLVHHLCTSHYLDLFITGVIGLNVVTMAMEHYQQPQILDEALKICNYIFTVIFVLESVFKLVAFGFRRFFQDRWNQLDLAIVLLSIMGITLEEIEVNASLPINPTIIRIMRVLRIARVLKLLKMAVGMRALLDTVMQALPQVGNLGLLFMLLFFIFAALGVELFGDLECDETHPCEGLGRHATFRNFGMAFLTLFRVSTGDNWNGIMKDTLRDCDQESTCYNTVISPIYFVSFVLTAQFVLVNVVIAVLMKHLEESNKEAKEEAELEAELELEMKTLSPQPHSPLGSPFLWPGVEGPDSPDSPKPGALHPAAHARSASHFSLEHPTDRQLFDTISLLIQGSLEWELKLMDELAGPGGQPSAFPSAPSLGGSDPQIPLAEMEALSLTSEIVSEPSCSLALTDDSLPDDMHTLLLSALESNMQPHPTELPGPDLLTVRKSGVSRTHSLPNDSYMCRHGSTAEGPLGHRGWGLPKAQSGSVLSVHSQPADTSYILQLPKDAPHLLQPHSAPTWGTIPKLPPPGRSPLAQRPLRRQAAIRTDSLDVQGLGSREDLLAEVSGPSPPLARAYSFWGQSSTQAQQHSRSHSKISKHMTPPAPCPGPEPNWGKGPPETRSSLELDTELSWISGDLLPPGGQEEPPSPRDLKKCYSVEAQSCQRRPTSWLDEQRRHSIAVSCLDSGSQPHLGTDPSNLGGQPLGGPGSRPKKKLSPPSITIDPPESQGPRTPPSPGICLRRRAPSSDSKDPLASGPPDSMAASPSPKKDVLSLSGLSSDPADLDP

Structure (SMILES)	inhibition [1] [%]	inhibition [2] [%]	IC50 [3] [nM]	inhibition [4] [%]
O=C(CCCN1CCN(Cc2ccccc2)CC1)Nc1cc(Cl)c(Cl)c(Cl)c1	49.4	–	–	–
COc1cccc(N2CCN(CCCC(=O)Nc3ccc(Cl)cc3)CC2)c1	40.6	84.1	2780	–
COc1cccc(N2CCN(CCCC(=O)Nc3ccc(F)cc3F)CC2)c1	40.6	–	–	–
O=C(CCCN1CCN(c2ccccc2Cl)CC1)Nc1ccc(Cl)cc1	37.3	60.5	6010	–
COc1cccc(N2CCN(CCCCC(=O)N3CCN(CC(=O)Nc4ccccc4Cl)CC3)CC2)c1	26.1	–	–	–
O=C(CN1CCN(C(=O)CCCCN2CCN(c3ccccc3)CC2)CC1)Nc1ccccc1Cl	25.2	–	–	–
O=C(CCCCN1CCN(Cc2ccc(Cl)cc2)CC1)N1CCN(c2ccccc2)CC1	50.4	79.7	3400	–
O=C(CCN1CCN(Cc2c(F)cccc2Cl)CC1)Nc1ccc(F)cc1F	29.7	–	–	–
O=C(CCCN1CCN(c2ccc(F)cc2)CC1)Nc1ccc(F)cc1F	38.1	–	–	–
CCN1CCN(CCCCC(=O)N2CCN(CC(=O)Nc3cccc(Cl)c3)CC2)CC1	–	–	–	71.6
O=C(CCCCN1CCN(Cc2ccc(Cl)cc2)CC1)N1CCN(c2ccccc2F)CC1	48.3	89.7	1810	–
O=C(CCCN1CCN(Cc2ccc(Cl)cc2)CC1)Nc1ccc(Cl)cc1	33.6	92.6	370	–
O=C(CCCN1CCN(Cc2ccccc2)CC1)Nc1ccc(Cl)cc1Cl	44.9	79.3	3140	–
COc1ccccc1N1CCN(CCCC(=O)Nc2ccc(Cl)cc2)CC1	51.8	84.3	2610	–
O=C(CCCN1CCN(c2ccccc2F)CC1)Nc1ccc(F)cc1F	32.2	–	–	–
O=C(CCCN1CCN(Cc2cccc(Cl)c2)CC1)Nc1ccc(F)cc1F	30.2	–	–	–
O=C(CCN1CCN(c2ccccc2Cl)CC1)Nc1ccc(F)cc1F	28.4	–	–	–
O=C(CCCN1CCN(Cc2cccc(Cl)c2)CC1)Nc1cc(Cl)c(Cl)c(Cl)c1	37	–	–	–
O=C(CCN1CCN(Cc2ccccc2)CC1)Nc1ccc(F)cc1F	21.1	–	–	–
COc1cccc(N2CCN(CCCC(=O)Nc3ccc(Cl)cc3Cl)CC2)c1	44.2	80.3	3810	–
CN1CCN(CCCCC(=O)N2CCN(CC(=O)Nc3cccc(C(F)(F)F)c3)CC2)CC1	–	–	–	< 1
O=C(CN1CCN(C(=O)CCCCN2CCN(Cc3cccc(Cl)c3)CC2)CC1)Nc1ccccc1Cl	40.9	–	–	–
COc1ccccc1N1CCN(CCC(=O)Nc2ccc(F)cc2F)CC1	37.1	–	–	–
O=C(CCN1CCN(c2ccc(F)cc2)CC1)Nc1ccc(F)cc1F	29.7	–	–	–
O=C(CCCN1CCN(Cc2c(F)cccc2Cl)CC1)Nc1ccc(F)cc1F	38.9	–	–	–
O=C(CCN1CCN(c2cccc(Cl)c2)CC1)Nc1ccc(F)cc1F	26.4	–	–	–
O=C(CCCN1CCN(c2ccccc2Cl)CC1)Nc1cc(Cl)c(Cl)c(Cl)c1	13.6	–	–	–

Structure (SMILES)	inhibition [1] [%]	inhibition [2] [%]	IC50 [3] [nM]	inhibition [4] [%]
COc1ccccc1N1CCN(CCCC(=O)Nc2cc(Cl)c(Cl)c(Cl)c2)CC1	33.7	–	–	–
O=C(CCCN1CCN(c2ccccc2F)CC1)Nc1ccc(Cl)cc1Cl	27.4	–	–	–
O=C(CCCN1CCN(Cc2c(F)cccc2Cl)CC1)Nc1ccc(Cl)cc1Cl	49.6	89.6	2400	–
O=C(CCCN1CCN(c2cccc(Cl)c2)CC1)Nc1ccc(F)cc1F	51	–	–	–
CCN1CCN(CCCCC(=O)N2CCN(CC(=O)Nc3cccc(C(F)(F)F)c3)CC2)CC1	–	–	–	23.6
O=C(CCCN1CCN(Cc2ccc(Cl)cc2)CC1)Nc1cc(Cl)c(Cl)c(Cl)c1	27.5	–	–	–
O=C(CCCN1CCN(c2ccc(Cl)cc2)CC1)Nc1ccc(Cl)cc1	48.3	94.6	2640	–
O=C(CCCN1CCN(c2ccccc2)CC1)Nc1ccc(F)cc1F	36.8	–	–	–
O=C(CCCN1CCN(Cc2c(F)cccc2Cl)CC1)Nc1cc(Cl)c(Cl)c(Cl)c1	35.1	–	–	–
O=C(CCCCN1CCN(c2cccc(Cl)c2)CC1)Nc1ccccc1Cl	54	93.2	1910	–
O=C(CCCN1CCN(c2ccccc2Cl)CC1)Nc1ccc(F)cc1F	42	–	–	–
O=C(CCCN1CCN(Cc2cccc(Cl)c2)CC1)Nc1ccc(Cl)cc1Cl	50.8	87.3	1480	–
O=C(CCCN1CCN(c2ccccc2)CC1)Nc1ccc(Cl)cc1	30.4	75.1	4470	–
O=C(CCCN1CCN(Cc2ccc3c(c2)OCO3)CC1)Nc1ccc(Cl)cc1Cl	49.8	88.1	1670	–
O=C(CCN1CCN(c2ccccc2F)CC1)Nc1ccc(F)cc1F	30.3	–	–	–
O=C(CCCN1CCN(Cc2cccc(Cl)c2)CC1)Nc1ccc(Cl)cc1	38.3	92.4	1800	–
O=C(CCCN1CCN(Cc2ccccc2)CC1)Nc1ccc(F)cc1F	23.2	–	–	–
CCN1CCN(CCCCC(=O)N2CCN(CC(=O)Nc3cccc(C)c3)CC2)CC1	-1.36	–	–	–
O=C(CN1CCN(C(=O)CCCCN2CCN(Cc3ccccc3)CC2)CC1)Nc1ccccc1Cl	15.9	–	–	–
O=C(CCCCN1CCN(Cc2ccc(Cl)c(Cl)c2)CC1)N1CCN(c2ccccc2)CC1	56.2	73.8	2910	–
O=C(CN1CCN(C(=O)CCCCN2CCN(c3ccccc3F)CC2)CC1)Nc1ccccc1Cl	22.1	–	–	–
O=C(CCCN1CCN(c2cccc(Cl)c2)CC1)Nc1cc(Cl)c(Cl)c(Cl)c1	16.8	–	–	–
COc1cccc(N2CCN(CCCC(=O)Nc3cc(Cl)c(Cl)c(Cl)c3)CC2)c1	21.6	–	–	–
O=C(CCCN1CCN(c2ccc(F)cc2)CC1)Nc1ccc(Cl)cc1	32.5	76.1	3490	–
O=C(CCN1CCN(Cc2ccc(Cl)cc2)CC1)Nc1ccc(F)cc1F	33.2	–	–	–
O=C(CCCN1CCN(Cc2ccc(Cl)cc2)CC1)Nc1ccc(F)cc1F	48	–	–	–
CN1CCN(CCCCC(=O)N2CCN(CC(=O)Nc3cccc(Cl)c3)CC2)CC1	–	–	–	< 1

Structure (SMILES)	inhibition [1] [%]	inhibition [2] [%]	IC50 [3] [nM]	inhibition [4] [%]
O=C(CCCCN1CCN(Cc2ccc(Cl)c(Cl)c2)CC1)Nc1ccccc1Cl	55.9	91	1010	–
N#Cc1ccccc1N1CCN(CCCCC(=O)N2CCN(CC(=O)Nc3ccccc3Cl)CC2)CC1	7.38	–	–	–
O=C(CCCN1CCN(c2ccccc2F)CC1)Nc1ccc(Cl)cc1	36.1	79.2	3630	–
O=C(CN1CCN(C(=O)CCCCN2CCN(c3ccccc3)CC2)CC1)Nc1cccc(C(F)(F)F)c1	–	–	–	53
O=C(CN1CCN(C(=O)CCCCN2CCN(Cc3ccc(Cl)cc3)CC2)CC1)Nc1ccccc1Cl	26.2	–	–	–
O=C(CCN1CCN(Cc2cccc(Cl)c2)CC1)Nc1ccc(F)cc1F	34.7	–	–	–
O=C(CCCN1CCN(Cc2ccc(Cl)c(Cl)c2)CC1)Nc1ccc(Cl)cc1Cl	47.6	94.4	750	–
O=C(CCCN1CCN(c2ccccc2)CC1)Nc1cc(Cl)c(Cl)c(Cl)c1	38.3	–	–	–
COc1ccccc1N1CCN(CCCC(=O)Nc2ccc(F)cc2F)CC1	33	–	–	–
O=C(CCCN1CCN(Cc2ccc(Cl)c(Cl)c2)CC1)Nc1ccc(F)cc1F	59.9	–	–	–
O=C(CCCN1CCN(c2cccc(Cl)c2)CC1)Nc1ccc(Cl)cc1Cl	38.1	95.4	1010	–
O=C(CCCN1CCN(Cc2ccc3c(c2)OCO3)CC1)Nc1ccc(Cl)cc1	33.4	81.9	2730	–
O=C(CCCCN1CCN(Cc2cccc(Cl)c2)CC1)N1CCN(c2ccccc2F)CC1	48.8	87.1	2440	–
O=C(CCCN1CCN(Cc2ccc(Cl)cc2)CC1)Nc1ccc(Cl)cc1Cl	61.3	91.1	280	–
O=C(CCN1CCN(c2ccccc2)CC1)Nc1ccc(F)cc1F	33.2	–	–	–
COc1cccc(N2CCN(CCC(=O)Nc3ccc(F)cc3F)CC2)c1	29.5	–	–	–
COc1ccccc1N1CCN(CCCC(=O)Nc2ccc(Cl)cc2Cl)CC1	42.7	79.1	3340	–
O=C(CCCN1CCN(c2ccccc2)CC1)Nc1ccc(Cl)cc1Cl	38.5	76.2	4210	–
O=C(CN1CCN(C(=O)CCCCN2CCN(c3ccccc3)CC2)CC1)Nc1cccc(Cl)c1	–	–	–	75.3
O=C(CCN1CCN(Cc2ccc(Cl)c(Cl)c2)CC1)Nc1ccc(F)cc1F	34.6	–	–	–
O=C(CCCN1CCN(c2ccc(F)cc2)CC1)Nc1cc(Cl)c(Cl)c(Cl)c1	20.7	–	–	–
O=C(CCCN1CCN(Cc2ccccc2)CC1)Nc1ccc(Cl)cc1	30.8	78	3520	–
O=C(CCCN1CCN(c2ccccc2F)CC1)Nc1cc(Cl)c(Cl)c(Cl)c1	20.1	–	–	–
O=C(CN1CCN(C(=O)CCCCN2CCN(c3ccc(F)cc3)CC2)CC1)Nc1ccccc1Cl	34.9	–	–	–
O=C(CCCN1CCN(Cc2c(F)cccc2Cl)CC1)Nc1ccc(Cl)cc1	39.8	72.8	3270	–
